The target of data set [1] is T1, mouse LIN28Δ, mouse TUT4 and pre-let-7g (Mus musculus, UniProt Q8K3Y3).
T1 sequence (Q8K3Y3 16-184): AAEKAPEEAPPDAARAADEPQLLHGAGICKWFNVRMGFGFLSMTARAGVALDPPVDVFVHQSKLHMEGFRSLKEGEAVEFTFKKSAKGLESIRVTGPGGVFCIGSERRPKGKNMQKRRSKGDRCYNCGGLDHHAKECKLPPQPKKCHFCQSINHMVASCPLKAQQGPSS
T1 sequence (B2RX14 230-1424 partner): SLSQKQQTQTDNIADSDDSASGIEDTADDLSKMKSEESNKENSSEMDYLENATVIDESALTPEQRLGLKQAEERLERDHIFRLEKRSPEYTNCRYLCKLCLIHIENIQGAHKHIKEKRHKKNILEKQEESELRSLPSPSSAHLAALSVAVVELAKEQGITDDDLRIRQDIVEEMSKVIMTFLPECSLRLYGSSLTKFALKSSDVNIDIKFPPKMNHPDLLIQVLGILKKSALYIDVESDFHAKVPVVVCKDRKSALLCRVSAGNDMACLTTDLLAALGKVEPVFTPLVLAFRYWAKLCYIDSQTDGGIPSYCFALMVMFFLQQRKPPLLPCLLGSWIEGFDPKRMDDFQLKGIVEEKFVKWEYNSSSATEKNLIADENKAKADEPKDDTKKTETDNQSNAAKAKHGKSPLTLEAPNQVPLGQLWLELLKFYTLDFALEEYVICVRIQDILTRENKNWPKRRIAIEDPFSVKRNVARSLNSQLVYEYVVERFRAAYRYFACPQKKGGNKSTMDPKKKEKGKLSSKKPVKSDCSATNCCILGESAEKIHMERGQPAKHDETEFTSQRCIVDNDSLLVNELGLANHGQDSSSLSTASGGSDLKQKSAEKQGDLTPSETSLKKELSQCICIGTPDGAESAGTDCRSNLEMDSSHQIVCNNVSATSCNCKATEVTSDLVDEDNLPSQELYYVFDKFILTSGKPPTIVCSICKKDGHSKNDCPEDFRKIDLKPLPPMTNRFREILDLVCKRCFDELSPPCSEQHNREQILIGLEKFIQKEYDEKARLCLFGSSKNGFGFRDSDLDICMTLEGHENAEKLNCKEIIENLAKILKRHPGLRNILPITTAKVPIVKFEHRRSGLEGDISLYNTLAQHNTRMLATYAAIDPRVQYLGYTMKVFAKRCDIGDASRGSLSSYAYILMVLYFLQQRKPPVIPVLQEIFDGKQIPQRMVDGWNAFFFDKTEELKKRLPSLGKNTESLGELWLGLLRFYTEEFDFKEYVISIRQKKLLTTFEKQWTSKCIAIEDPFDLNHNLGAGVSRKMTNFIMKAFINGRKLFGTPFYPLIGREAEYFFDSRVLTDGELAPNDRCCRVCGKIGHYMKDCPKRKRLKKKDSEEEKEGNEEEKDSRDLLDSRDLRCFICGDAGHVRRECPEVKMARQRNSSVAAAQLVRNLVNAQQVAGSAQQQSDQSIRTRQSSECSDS
As to the kind of experiment: LIN28-mediated let-7 oligouridylation assay. The class given is biochemical. The following applies: for Inhibition of LIN28-mediated oligouridylation: 40 μM compound, 37°C, denaturing PAGE. The method in brief: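 Mouse LIN28A, mouse TUT4 (230–1424) and in vitro-transcribed, T4 PNK-radiolabelled pre-let-7g were incubated with test compound (40 μM screen; 80 μM follow-up) for 40 min at 37°C. Buffer: 20 mM Tris 7.5, 5% glycerol, 6 mM MgCl2, 6 mM DTT, 50 μM ZnCl2, 40 mM KCl, 200 μM UTP. Reactions were stopped with EDTA/SDS/proteinase K (50°C, 30 min) and run on denaturing PAGE. RNA and DMSO served as controls.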

Data set [2] has as its target mouse LIN28Δ:preE-let-7d complex (Mus musculus, UniProt Q8K3Y3). The data set can be described thus: HSQC spectroscopy. The data set is classed as binding. The following applies: 15N-labeled mouse LIN28Δ with unlabeled preE-let-7d.
For data set [3], the system named is LIN28-expressing mouse embryonic stem cells. As to the kind of experiment: Toxicity to mouse embryonic stem cells. The data set is classed as cell-based.
For data set [4], the system named is HeLa cells that do not express LIN28. The data set can be described thus: Toxicity to HeLa cells. The class given is cell-based, human.
The next data set can be described thus: Solubility in solution. The class given is physicochemical. The following applies: water / solution.
For a further data set, the system named is HeLaLIN28A. As to the kind of experiment: let-7-sensitive dual luciferase reporter assay, HeLaLIN28A. The data set is classed as cell-based, human. The following applies: 100 μM or higher concentrations, 48 hr. The method in brief: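 A HeLa clone stably expressing low-level FLAG-LIN28A plus the 8×let-7 Renilla/firefly dual-luciferase sensor was treated 48 hr with vehicle (DMSO) or test compound at the indicated concentrations. Dual luciferase activity was then assayed, with firefly as internal control. Runs used 3 or 5 biological replicates; Student's t test against vehicle.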
On the technique in general: In a reporter assay the amount or activity of a reporter protein is the signal.

The target of another data set is T2, LIN28ΔY140A (human, UniProt Q9H9Z2 16-187, Y140A).
T2 sequence: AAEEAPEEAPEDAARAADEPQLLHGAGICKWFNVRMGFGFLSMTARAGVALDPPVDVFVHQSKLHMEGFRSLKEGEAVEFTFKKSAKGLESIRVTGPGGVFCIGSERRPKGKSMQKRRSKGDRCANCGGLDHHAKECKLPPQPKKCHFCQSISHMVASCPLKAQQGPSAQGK
The data set can be described thus: fluorescence polarization. A general note: In fluorescence polarisation assays a small probe gives low polarisation when free and higher when bound to something large.

A further data set has as its target T3, LIN28ΔF73A/Y140A (human, UniProt Q9H9Z2 16-187, F73A;Y140A).
T3 sequence: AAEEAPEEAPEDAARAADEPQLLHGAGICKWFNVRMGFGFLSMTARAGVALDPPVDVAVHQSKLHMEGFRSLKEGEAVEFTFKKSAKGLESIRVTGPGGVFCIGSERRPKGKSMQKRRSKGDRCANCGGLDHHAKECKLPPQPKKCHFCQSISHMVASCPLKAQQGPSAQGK
As to the kind of experiment: fluorescence polarization.

The target of data set [5] is T4, LIN28ΔF73A (human, UniProt Q9H9Z2 16-187, F73A).
T4 sequence: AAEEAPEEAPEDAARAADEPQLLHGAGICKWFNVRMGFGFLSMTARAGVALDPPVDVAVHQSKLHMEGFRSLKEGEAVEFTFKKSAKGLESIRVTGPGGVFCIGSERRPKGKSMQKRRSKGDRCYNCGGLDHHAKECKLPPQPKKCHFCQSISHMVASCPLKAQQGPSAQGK
The data set can be described thus: fluorescence polarization.

The target of data set [6] is T5, LIN28Δ (human, UniProt Q9H9Z2 16-187).
T5 sequence: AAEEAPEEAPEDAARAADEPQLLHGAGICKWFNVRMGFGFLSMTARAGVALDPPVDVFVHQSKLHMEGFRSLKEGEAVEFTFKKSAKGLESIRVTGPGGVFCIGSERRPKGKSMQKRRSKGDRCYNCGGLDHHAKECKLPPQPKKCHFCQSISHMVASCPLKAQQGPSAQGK
The data set can be described thus: fluorescence polarization.

Data set [7] deals with T5, LIN28Δ. The data set can be described thus: competition.
In data set [8] the target is T4, LIN28ΔF73A. The data set can be described thus: competition.
Data set [9] addresses T5, LIN28Δ. The data set can be described thus: competition. This is another data set of the same source.

Entries after “also recorded” stand apart in the source; their conditions may differ. Where two headings read alike, the source gives them in different places.

The results in this text go back to article PMC6511231 (Cell reports, 2018).

Consider `c1ccc(CN(CCN(Cc2ccccn2)Cc2ccccn2)Cc2ccccn2)nc1` [TPEN], for which the “Inhibition of LIN28-mediated oligouridylation” value in data set [1] is on record as “completely inhibited”. The “HSQC peak intensity changes” value in [2] is reported as “a number of peaks had significant reduction in intensity”. In addition, the Toxicity result in data set [3] and in [4] was “shows toxicity” each time.
Take `O=C1C=CC(=NS(=O)(=O)c2ccc(C(=O)O)cc2)C=C1` [LI20]: in [1], the “Inhibition of LIN28-mediated oligouridylation” value is reported as “completely inhibited”. For the same molecule, in the data set “Solubility in solution”, the Solubility result was “poor solubility in solution”.
As for `Cc1cc2c(C(C)C)c(O)c(O)c(C=O)c2c(O)c1-c1c(C)cc2c(C(C)C)c(O)c(O)c(C=O)c2c1O` [Gossypol], in [1], the “Inhibition of LIN28-mediated oligouridylation” value was “completely inhibited”.
As to `CC1(C)C(=O)N=C2C1=C(O)C(=O)c1ccccc12` [BVT-948], the “Inhibition of LIN28-mediated oligouridylation” value in [1] is listed as “completely inhibited”.
Same read-out and setting: for `C=CC(C)(C)c1[nH]c2ccccc2c1C1=C(O)C(=O)C(c2c[nH]c3c(CC=C(C)C)cccc23)=C(O)C1=O` [DAQ-B1, demethylasterriquinone B1] the value was “completely inhibited”.
Turning to `CNc1cncc(C(=O)O)c1` [5-(methylamino)nicotinic acid], in [1] (80 μM, compared to DMSO negative control), the “Inhibition of LIN28-mediated let-7 oligouridylation” value is on record as “weak activities”. In the data set with HeLaLIN28A, the “Relative Renilla luciferase activity” value is on record as “significant reduction of the relative Renilla luciferase activity; also recorded: weak activities”.
A word on the Kd: it is the constant that tells how readily two partners part at equilibrium. A lower Kd goes with tighter binding. On to GGGGUAGUGAUUUUACCCUGUUUAGGAGAU (structured_RNA) [preE-let-7f-1-FAM], for which the Kd was determined as 78.5 nM with LIN28ΔY140A, 589 nM in the data set with LIN28ΔF73A/Y140A, 72.4 nM with LIN28ΔF73A [5] and 28.5 nM with LIN28Δ [6].
Usually IC50 stands for the midpoint of a concentration-inhibition curve. In turn, GGGGUAGUGAUUUUACCCUGUUUAGGAGAU (structured_RNA) [preE-let-7f-1 unlabeled] showed a half-maximal inhibitory concentration (IC50) in the data set with LIN28Δ [7] of 44 nM.
Turning to UAGGAGA (ssRNA) [ZKD-binding riboprobe UAGGAGA], the half-maximal inhibitory concentration (IC50) with LIN28ΔF73A [8] is 1200 nM; with LIN28Δ [9] it was 3500 nM.
GGGGUAGUGAUUUUACCCUGUUUA (structured_RNA) [CSD-binding riboprobe] gave a 50% inhibitory concentration (IC50) with LIN28Δ [7] of 157 nM.
